# In the library only some 2.6% were active in any assay of this set; here they are far more common.
# SIRT5 block = sirtuin-5 (human) deacylase inhibition; Purified SirT5, succinyl-peptide AMC, trypsin-coupled fluorescence; Q9NXA8; AID 652115; 330,000 compounds, 1.1% hits; inhibition, % at 15 µM; in the data active means inhibition above about 15%
# NSD2 inh = NSD2 (human) methyltransferase inhibition. 310,000 compounds, 0.54% hits. NSD2 peptide methylation, AlphaScreen, 120 min. inhibition, % at 12.5 µM. AID 743445; in the data active means inhibition above about 50%
# Target sequence (O96028 whole entry, looked up): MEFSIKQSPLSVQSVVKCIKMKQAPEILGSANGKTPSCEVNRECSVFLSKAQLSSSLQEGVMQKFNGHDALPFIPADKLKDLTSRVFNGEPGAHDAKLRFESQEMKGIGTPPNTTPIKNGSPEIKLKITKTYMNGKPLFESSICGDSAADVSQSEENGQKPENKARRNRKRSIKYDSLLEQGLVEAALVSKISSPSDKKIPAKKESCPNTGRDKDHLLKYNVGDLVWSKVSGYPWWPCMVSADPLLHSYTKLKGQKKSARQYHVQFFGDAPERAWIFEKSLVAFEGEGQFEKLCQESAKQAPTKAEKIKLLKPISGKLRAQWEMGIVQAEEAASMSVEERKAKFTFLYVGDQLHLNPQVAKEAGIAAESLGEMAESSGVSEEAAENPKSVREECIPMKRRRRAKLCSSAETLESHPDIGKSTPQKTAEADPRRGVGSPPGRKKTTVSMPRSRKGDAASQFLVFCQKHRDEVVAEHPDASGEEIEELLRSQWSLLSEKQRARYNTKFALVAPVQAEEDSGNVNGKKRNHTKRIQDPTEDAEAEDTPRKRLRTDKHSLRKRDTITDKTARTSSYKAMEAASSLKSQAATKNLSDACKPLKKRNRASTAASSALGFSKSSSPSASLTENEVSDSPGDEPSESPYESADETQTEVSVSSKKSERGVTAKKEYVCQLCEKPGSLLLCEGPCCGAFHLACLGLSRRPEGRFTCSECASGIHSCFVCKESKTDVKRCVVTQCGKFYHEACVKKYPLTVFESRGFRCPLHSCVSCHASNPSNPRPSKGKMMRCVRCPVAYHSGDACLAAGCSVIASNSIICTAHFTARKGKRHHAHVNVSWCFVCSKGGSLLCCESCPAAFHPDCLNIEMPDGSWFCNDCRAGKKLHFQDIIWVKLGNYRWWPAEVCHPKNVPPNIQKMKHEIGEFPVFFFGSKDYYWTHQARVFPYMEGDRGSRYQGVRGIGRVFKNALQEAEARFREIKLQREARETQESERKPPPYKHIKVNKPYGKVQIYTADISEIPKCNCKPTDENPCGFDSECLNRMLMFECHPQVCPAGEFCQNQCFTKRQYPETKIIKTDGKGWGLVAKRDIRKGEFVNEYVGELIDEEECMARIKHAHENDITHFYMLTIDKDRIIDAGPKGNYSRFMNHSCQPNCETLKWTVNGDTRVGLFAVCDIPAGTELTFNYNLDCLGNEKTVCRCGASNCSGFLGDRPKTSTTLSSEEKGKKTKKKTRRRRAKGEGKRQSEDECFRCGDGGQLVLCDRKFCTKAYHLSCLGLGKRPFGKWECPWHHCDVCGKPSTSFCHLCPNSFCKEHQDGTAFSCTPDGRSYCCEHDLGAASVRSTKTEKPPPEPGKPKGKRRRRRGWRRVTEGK
# FGF22 binding = shifts melting point of recombinant human FGF22; recombinant FGF22 thermal shift, SYPRO orange fluorescence; percent of sucrose octasulfate shift, DMSO zero; Q9HCT0; 340,000 compounds, 1.5% hits; activity (Tm shift, normalised), % at 9.99 µM;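 active means mean Tm shift, scaled 0 neutral to 100 positive control, at about 1.3% or above, every replicate too, limit read from the data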
# CASP6 VEID inh = inhibitors of human caspase-6 | purified caspase-6, Z-VEID-R110 cleavage fluorescence | inhibition, % at 12.5 µM | P55212 | 350,000 compounds, 0.53% hits;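 active means mean inhibition across replicates at least about 35%, with every replicate also reaching that limit, limit read from the data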;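 further: 0% = median of neutral control wells and 100% = no fluorescence left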
# UCH37 DUB inh = inhibitors of human deubiquitinating enzyme UCH37 | AID 588478 | Q9Y5K5 | inhibition, % (concentration not given with the values) | 330,000 compounds, 0.33% hits | purified proteasome/UCH37, Ub-AMC cleavage fluorescence;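 active means mean inhibition over replicate wells above about 20%, limit read from the data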;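 further: 0% = compound-free wells with enzyme and 100% = wells lacking proteasome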
#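 system = Proteasome-associated human UCH37 deubiquitinase | amount = 0.15 nM proteasome as dispensed | medium = pH 7.4 Tris-HCl (50 mM) with ovalbumin, ATP-MgCl2, DTT | incubation = 30 min preincubation with enzyme, 25 min cleavage at room temperature | detection = AMC fluorescence 355/460 nm | read-out basis = percent inhibition | controls = no-proteasome and no-compound wells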
# The depositor's hits bear a star; nt = not tested or not shown.
SMILES,SIRT5 block,NSD2 inh,FGF22 binding,CASP6 VEID inh,UCH37 DUB inh
COCC(=O)Nc1ccc2c(c1)OC[C@@H](C)N(Cc1ccccn1)C[C@@H](C)[C@H](OC)CN(C)C2=O,-1,nt,0,-1,nt
O=C(Nc1cccnc1)c1ccc(-c2cc(Cl)ccc2Cl)o1,-5,-3,43*,-2,-49
C/C=C/c1ccc([C@H]2[C@@H](CO)N(C(=O)C3CCCC3)C23CN(C(=O)NC(C)C)C3)cc1,1,nt,nt,2,nt
Cc1c(N=NC2=C(O)CCCC2=O)c(=O)n(-c2ccccc2)n1C,26*,0,0,17,2
CO[C@H]1CN(C)C(=O)c2ccc(NC(=O)C3CCC3)cc2OC[C@@H](C)N(CC2CCCCC2)C[C@@H]1C,9,nt,0,-4,nt
COc1ccc(S(=O)(=O)Nc2ccc3c(c2)C(=O)N([C@@H](C)CO)C[C@@H](C)[C@@H](CN(C)S(=O)(=O)c2cccs2)OCCCC[C@H](C)O3)cc1,23*,nt,0,1,nt
COc1ccc(C#Cc2cnc3c(c2)C(=O)N([C@@H](C)CO)C[C@@H](C)[C@@H](CN(C)C(=O)c2ccccc2F)O3)cc1,3,nt,1,1,nt
CCCNC(=O)C[C@@H]1CC[C@@H]2[C@@H](COc3ccc(NC(=O)Cc4cccs4)cc3C(=O)N2C)O1,nt,nt,0,nt,nt
COc1ccc(-c2ccc3c(c2)[C@@H]2[C@@H](CCN2S(=O)(=O)c2ccc(F)cc2)[C@H](CO)N3C)cc1,16*,nt,0,1,nt
COc1ccc(C(C(=O)NC2CCCCC2)n2c(=O)c(-c3cc4ccccc4[nH]3)nc3ccccc32)cc1 (configuration not stated),-1,nt,0,-2,nt
CCOC(=O)C1=C(O)C(=O)N(Cc2cccnc2)C1c1ccc(C)cc1 (configuration not stated),0,-1,44*,0,3
COc1ccc(S(=O)(=O)N(C)C[C@H]2OCCCC[C@@H](C)Oc3ccc(NC(=O)Nc4cccc5ccccc45)cc3C(=O)N([C@@H](C)CO)C[C@@H]2C)cc1,-1,nt,1.3*,-4,nt
O=C(O)c1cc(-c2ccc(/C=C3\NC(=O)N(c4ccccc4)C3=O)o2)ccc1Cl,8,nt,0,25,-10
COc1ccccc1N1CCN(S(=O)(=O)c2ccc3c(c2)NC(=O)C(C)S3)CC1 (configuration not stated),0,-2,0,-5,0
CC(=NNc1cc(Cl)nc(C)n1)c1ccc(Cl)c(Cl)c1,nt,nt,nt,nt,1
O=C(O)c1ccc(NN=C/C(Br)=C/c2ccccc2)cc1,nt,nt,nt,nt,17
Cc1ccc(C)n1-c1ccc(-c2ccn[nH]2)cc1,-4,1,43*,0,3
CCN1/C(=C\c2ccc3cc(C)ccc3[n+]2CC)Sc2cc(C)c(C)cc21,3,54*,0,-25,12
NC(=O)c1ncc(C(F)(F)F)cc1Cl,-5,-1,0,-3,1
C[C@@H]1CN([C@@H](C)CO)C(=O)Cc2cc(NS(=O)(=O)c3ccccc3)ccc2O[C@H]1CN(C)CC1CCCCC1,19*,nt,-1,2,nt
O=C(c1ccc(=O)oc1)N1CCCc2ccccc21,nt,92*,nt,nt,0
Cc1ccc(OCC(=O)c2cc(C)c(C)cc2C)c([N+](=O)[O-])n1,nt,-1,nt,nt,-5
C[C@H](CO)N1C[C@H](C)[C@@H](CN(C)Cc2cccnc2)OCc2ccccc2-c2ccccc2C1=O,3,nt,0,1,nt
C[C@@H]1CCCCO[C@H](CN(C)C(=O)c2ccccc2)[C@H](C)CN([C@@H](C)CO)C(=O)c2cc(NC(=O)Nc3ccc(F)cc3)ccc2O1,5,nt,1.3*,-1,nt
CCN(CC)c1nc(N)c2c(N)nc(OC)cc2c1C#N,nt,nt,-1,51*,-23
SMILES,SIRT5 block,NSD2 inh,FGF22 binding,CASP6 VEID inh,UCH37 DUB inh
COc1ccccc1NC1=NC(C)(C)N=C(N)N1,nt,-3,nt,nt,3
O=c1c2ccccc2nc(SCc2ccccc2F)n1C1CCCC1,nt,2,0,38*,3
COC(=O)[C@@H](NC(=O)/C=C/c1ccc(OC)cc1)C(C)C,-2,-1,43*,-2,1
O=C(COC(=O)c1ccc([N+](=O)[O-])o1)Nc1ccc(F)cc1,-3,0,0,55*,14
O=C(NN=Cc1sc(=O)[nH]c1-[n+]1ccccc1)c1ccccc1[O-],nt,nt,nt,nt,20*
COc1cccc(/C=C2\SC(=S)N(C(C(=O)O)c3ccccc3)C2=O)c1OC (configuration not stated),5,3,42,4,11
O=C(N[C@H]1C=C[C@@H](CC(=O)N2CCOCC2)O[C@@H]1CO)c1ccccn1,-1,nt,0,3,nt
COc1ccc(CC2(c3ccccc3)NC(=O)NC2=O)cc1 (configuration not stated),nt,-1,43*,-1,0
Cc1ccc(S(=O)(=O)N(C)C[C@@H]2OCCCC[C@@H](C)Oc3ccc(NC(=O)NC4CCCCC4)cc3C(=O)N([C@@H](C)CO)C[C@@H]2C)cc1,15*,nt,0,2,nt
CCC(=O)Nc1ccc2c(c1)OC[C@H](C)N(Cc1cccc(F)c1)C[C@@H](C)[C@H](OC)CN(C)C2=O,20*,nt,0,-4,nt
O=S(=O)(c1ccc(F)cc1)N1CCCCN2[C@H](CO)[C@@H](c3ccc(C#CC4CCCC4)cc3)[C@@H]2C1,18*,nt,0,1,nt
CC(/C=N\N1CCN(Cc2ccc(C)cc2)CC1)=C\c1ccccc1,-6,4,44*,-1,nt
CCS(=O)(=O)N1CCC(C(=O)NCc2ccc(OC)cc2)CC1,-5,-3,43*,0,4
O=C(NCCCNCc1ccccc1)c1ccc(C=NO)nc1,nt,nt,nt,nt,1
CCCC#Cc1ccc2c(c1)O[C@@H](CN(C)C(=O)c1ccccc1F)[C@@H](C)CN([C@H](C)CO)S2(=O)=O,20*,nt,-1,1,nt
O=C(/C=C/c1ccc(Cl)c([N+](=O)[O-])c1)Nc1cccc(NC(=O)c2ccco2)c1,2,-1,45*,-1,3
Cc1ccc(NC(=S)NC(=O)/C=C/c2ccco2)c(O)c1,12,11,0,43*,1
C[C@@H]1CN([C@@H](C)CO)C(=O)Cc2cc(NC(=O)Nc3cccc4ccccc34)ccc2O[C@H]1CN(C)C(=O)Nc1ccccc1,0,nt,0,2,nt

# High-throughput results deposited in PubChem by several laboratories.
